{"source": "paper PMC4489158", "about": "(Biochemistry, 2009)", "key": {"[1]": {"system": "γ-secretase cleavage of APLP1 (APLP1 ICD production)", "test": "ICD in vitro generation", "format": "biochemical, human", "conditions": "for effect on ICD production from APLP1: tested between 100 and 500 µM"}, "[2]": {"molecular_target": "γ-secretase cleavage of APP (APP ICD production) (Cricetulus griseus, UniProt A0A061HTR1+A0A061IL97+A0A8C2QG42+G3HNF2)", "test": "ICD in vitro generation", "format": "biochemical, human", "conditions": "for concentration at which APP ICD production is decreased: microsomes; for effect on ICD production from APP: tested between 100 and 500 µM"}, "[3]": {"molecular_target": "γ-secretase cleavage of APLP2 (APLP2 ICD production) (Cricetulus griseus, UniProt A0A061HTR1+A0A061IL97+A0A8C2QG42+G3HNF2)", "test": "ICD in vitro generation", "format": "biochemical, human", "conditions": "for effect on ICD production from APLP2: tested between 100 and 500 µM"}, "[4]": {"system": "γ-secretase processing of APP (APP CTFs)", "test": "CTF accumulation in intact CHO cells expressing APP-His", "format": "cell-based, Chinese hamster", "conditions": "overnight (14 h)", "procedure,_shortened": "(§1)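 CHO cells stably expressing full-length human His-tagged APP or APLP1 (zeocin selection) were grown to confluence in six-well plates, then treated overnight (~14 h) with test compound or vehicle. Cells were lysed in NP-40 buffer with protease inhibitors. Equal protein (BCA) was immunoblotted with TetraHis antibody and ECL. CTF bands were quantified as fold over vehicle, with at least three measurements, and significance was assessed by two-way ANOVA.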"}, "[5]": {"system": "γ-secretase processing of APLP1 (APLP1 CTFs)", "test": "CTF accumulation in intact CHO cells expressing APLP1-His", "format": "cell-based, Chinese hamster", "conditions": "overnight (14 h)", "procedure,_shortened": "as §1"}, "[6]": {"system": "γ-secretase (Aβ42, Aβ38, Aβ40 production)", "conditions": "cited from earlier work"}, "[7]": {"conditions": "cited from earlier work"}}, "note": "pIC50: −log10 of the molar value.", "data": [{"compound": "C[C@H](NC(=O)Cc1cc(F)cc(F)c1)C(=O)NC(C(=O)OC(C)(C)C)c1ccccc1", "note": "(stereo partly drawn) [DAPT, N-[N-(3,5-difluoro-phenacetyl)-l-alanyl]-S-phenylglycine tert-butyl ester]", "values": [{"measurement": "pIC50", "setting": "[1]; read-out: IC50 of γ-secretase processing of APLP1 (ICD production)", "result": 7.02}]}, {"compound": "CC(C(=O)O)c1cccc(Oc2cc(Cl)cc(Cl)c2)c1", "note": "(centres unmarked) [FT-9, 2-[3-(3,5-dichlorophenoxy)phenyl]propanoic acid]", "values": [{"measurement": "concentration at which APP ICD production is decreased", "setting": "[2]", "result": "≥ 100", "unit": "µM"}, {"measurement": "inhibition at 500 µM", "setting": "[2]; read-out: reduction of APP ICDs", "result": "70 to 75", "unit": "%"}, {"measurement": "reduction of APLP1 ICDs", "setting": "[1]; 500 µM, highest concentration tested", "result": "~ 38%"}, {"measurement": "concentration at which APLP1 ICD production is decreased", "setting": "[1]; microsomes", "result": "≥ 100", "unit": "µM"}, {"measurement": "concentration at which APLP2 ICD production is decreased", "setting": "[3]; microsomes", "result": "≥ 100", "unit": "µM"}, {"measurement": "inhibition at 500 µM", "setting": "[3]; read-out: reduction of APLP2 ICDs", "result": "70 to 75", "unit": "%"}, {"measurement": "concentration causing accumulation of APP CTFs", "setting": "[4]", "result": "≥ 5", "unit": "µM"}, {"measurement": "concentration required to cause a 2-fold increase in APP CTFs", "setting": "[4]", "result": "3.4 ± 0.4", "unit": "µM"}, {"measurement": "concentration causing significant accumulation of APLP1 CTFs", "setting": "[5]", "result": "≥ 20", "unit": "µM"}, {"measurement": "concentration required to cause a 2-fold increase in APLP1 CTFs", "setting": "[5]", "result": "25.7 ± 8.9", "unit": "µM"}]}, {"compound": "C[C@@H](C(=O)O)c1ccc(-c2ccccc2)c(F)c1", "note": "[R-flurbiprofen, 2-(3-fluoro-4-phenylphenyl)propanoate]", "values": [{"measurement": "concentration at which APP ICD production is decreased", "setting": "[2]", "result": "≥ 400", "unit": "µM"}, {"measurement": "effect on ICD production from APP", "setting": "[2]", "result": "weakly inhibited"}, {"measurement": "effect on ICD production from APLP1", "setting": "[1]", "result": "unaffected"}, {"measurement": "effect on ICD production from APLP2", "setting": "[3]", "result": "weak inhibitory effect"}, {"measurement": "effect on Aβ38 levels", "setting": "[6]", "result": "increase"}, {"measurement": "effect on Aβ42 levels", "setting": "[6]", "result": "reducing"}, {"measurement": "brain penetrance", "setting": "[7]", "result": "poor"}]}, {"compound": "C[C@H](NC(=O)Cc1cc(F)cc(F)c1)C(=O)N[C@H]1N=C(c2ccccc2)c2ccccc2N(C)C1=O", "note": "[compound E, (2S)-2-{[(3,5-Difluorophenyl)acetyl]amino}-N-[(3S)-1-methyl-2-oxo-5-phenyl-2,3-dihydro-1H-1,4-benzodia-zepin-3-yl]propanamide]", "values": [{"measurement": "concentration needed for a 2-fold increase in CTF band signal, APP", "setting": "[4]", "result": "0.27 ± 0.01", "unit": "nM"}, {"measurement": "concentration needed for a 2-fold increase in CTF band signal, APLP1", "setting": "[5]", "result": "0.24 ± 0.22", "unit": "nM"}]}, {"compound": "propan-2-yl 2-[4-(4-chlorobenzoyl)phenoxy]-2-ethylpropanoate [fenofibrate]", "values": [{"measurement": "effect on ICD production from APP", "setting": "[2]", "result": "unaffected"}, {"measurement": "effect on ICD production from APLP1", "setting": "[1]", "result": "unaffected"}, {"measurement": "effect on ICD production from APLP2", "setting": "[3]", "result": "unaffected"}, {"measurement": "effect on level of production of Aβ38", "setting": "[6]", "result": "reduces"}, {"measurement": "effect on level of production of Aβ42", "setting": "[6]", "result": "increases"}, {"measurement": "effect on levels of Aβ40", "setting": "[6]", "result": "almost unchanged"}]}]}
